The source of these data is article PMC4789169 (Bioorganic & medicinal chemistry, 2016).

Structures are written as SMILES. Like-named read-outs stand apart in the source and are kept apart here.

Data set [1] deals with T1, recombinant Top1 (Homo sapiens, UniProt P11387).
T1 sequence (P11387 1-765): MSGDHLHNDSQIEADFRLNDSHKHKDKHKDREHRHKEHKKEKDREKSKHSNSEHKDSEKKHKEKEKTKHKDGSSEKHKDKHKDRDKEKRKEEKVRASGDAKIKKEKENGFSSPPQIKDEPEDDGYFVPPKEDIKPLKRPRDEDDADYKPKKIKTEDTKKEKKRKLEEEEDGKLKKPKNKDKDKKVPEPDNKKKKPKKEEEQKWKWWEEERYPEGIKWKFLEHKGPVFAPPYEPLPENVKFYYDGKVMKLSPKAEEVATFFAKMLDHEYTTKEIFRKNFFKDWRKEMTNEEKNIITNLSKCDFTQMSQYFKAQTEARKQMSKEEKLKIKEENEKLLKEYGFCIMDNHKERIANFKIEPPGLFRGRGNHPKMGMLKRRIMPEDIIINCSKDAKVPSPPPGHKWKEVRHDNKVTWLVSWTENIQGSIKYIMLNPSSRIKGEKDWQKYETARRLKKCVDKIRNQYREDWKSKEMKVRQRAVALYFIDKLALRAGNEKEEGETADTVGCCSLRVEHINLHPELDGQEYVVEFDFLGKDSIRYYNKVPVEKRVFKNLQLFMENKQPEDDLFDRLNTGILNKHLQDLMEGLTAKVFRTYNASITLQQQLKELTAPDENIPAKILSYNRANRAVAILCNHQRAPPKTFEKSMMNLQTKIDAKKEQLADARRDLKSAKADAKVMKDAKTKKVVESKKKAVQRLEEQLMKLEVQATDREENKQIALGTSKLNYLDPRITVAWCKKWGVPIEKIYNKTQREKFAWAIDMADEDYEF
The experiment in a line: Top1-mediated DNA cleavage assay. The format is biochemical. The conditions noted are these: for Top1 Cleavage: score relative to 1 μM camptothecin (1), tested at 0.1, 1, 10, 100 μM.

Data set [2] deals with all 60 cell lines (NCI-60 human tumor cell line screen). The experiment in a line: NCI-60 GI50 mean graph midpoint. The following applies: read-out: Cytotoxicity (GI50, μM) MGM. In kind it is cell-based. An outline of the steps:
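Compounds were first screened at a single 10 μM dose across NCI-60 lines. Those with low enough averaged growth percent advanced to a five-concentration assay (10⁻⁸–10⁻⁴ M). […] Values beyond the range were recorded as the minimum or maximum tested concentration. MGM is the average GI50 over all 60 lines.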

The next data set concerns Colon HCT-116. The conditions noted are these: read-out: Cytotoxicity (GI50, μM) Colon HCT-116; NCI-60; cited from earlier work.
The subject of the next data set is Renal SN12C. The following applies: read-out: Cytotoxicity (GI50, μM) Renal SN12C; NCI-60; cited from earlier work.
The test system of the next data set is Prostate DU-145. The following applies: read-out: Cytotoxicity (GI50, μM) Prostate DU-145; NCI-60; cited from earlier work.
Data set [3] has as its target T1, recombinant Top1. Also on record: key to the marks not given beside the values. The conditions noted are these: score relative to 1 μM camptothecin (1); cited from earlier work.
In another data set the test system is Ovarian OVCAR-3. The following applies: read-out: Cytotoxicity (GI50, μM) Ovarian OVCAR-3; NCI-60; cited from earlier work.
Another data set has as its system Melanoma UACC-62. The following applies: read-out: Cytotoxicity (GI50, μM) Melanoma UACC-62; NCI-60; cited from earlier work.
The next data set has as its system Lung HOP-62. The conditions noted are these: read-out: Cytotoxicity (GI50, μM) Lung HOP-62; NCI-60; cited from earlier work.
The subject of a further data set is CNS SF-539. The following applies: read-out: Cytotoxicity (GI50, μM) CNS SF-539; NCI-60; cited from earlier work.
The conditions of data set [4]: cited from earlier work.

As to `O=C1c2cc3c(cc2-c2c1c1cc(F)c(F)cc1c(=O)n2C[C@H](O)CO)OCO3` [Compound 37, (S)-2,3-Difluoro-6-(2,3-dihydroxypropyl)-8,9-methylenedioxy-5,11-dioxo-11H-indeno[1,2-c]isoquinoline], the “Top1 Cleavage” value on recombinant Top1 [1] is “++ (++, between 50 and 75% activity)”.

As to `O=C1c2cc3c(cc2-c2c1c1ccc(F)cc1c(=O)n2CCCn1ccnc1)OCO3` [Compound 25, 3-Fluoro-6-(3-(1H-imidazol-1-yl)propyl)-8,9-methylenedioxy-5,11-dioxo-11H-indeno[1,2-c]isoquinoline], the GI50 in data set [2] was not above 0.011 µM. At recombinant Top1 [1] (high drug concentration (100 μM), band density at several cleavage sites decreases), the Top1 suppression activity result was “suppress Top1-mediated DNA cleavage”. Besides, on recombinant Top1 [1], the “Top1 Cleavage” value was “+++ (+++, between 75 and 95% activity)”.

In the case of `O=C1c2cc3c(cc2-c2c1c1ccc(F)cc1c(=O)n2C[C@H](O)CO)OCO3` [Compound 21, (S)-3-Fluoro-6-(2,3-dihydroxypropyl)-8,9-methylenedioxy-5H-indeno[1,2-c]isoquinoline-5,11(6H)-dione], the “Top1 Cleavage” value on recombinant Top1 [1] is reported as “++++”.

For `O=C1c2cc3c(cc2-c2c1c1ccc(F)cc1c(=O)n2C[C@H](O)[C@@H](O)[C@H](O)CO)OCO3` [Compound 23, (2′S,3′R,4′R)-3-Fluoro-5,6-dihydro-6-(2′,3′,4′,5′-tetrahydroxypentyl)-8,9-methylenedioxy-5,11-dioxo-11H-indeno[1,2-c]isoquinoline], the “Top1 Cleavage” value at recombinant Top1 [1] was “++ (++, between 50 and 75% activity)”.

For `O=C1c2cc3c(cc2-c2c1c1cc(F)c(F)cc1c(=O)n2CCCn1ccnc1)OCO3` [Compound 38, 2,3-Difluoro-6-(3-(1H-imidazol-1-yl)propyl)-8,9-methylenedioxy-5,11-dioxo-11H-indeno[1,2-c]isoquinoline], the GI50 in data set [2] came out at 0.03 µM. Moreover, the “Top1 Cleavage” value on recombinant Top1 [1] is “+ (+, between 20 and 50% activity)”.

Regarding `O=C(O)C(F)(F)F.O=C1c2cc3c(cc2-c2c1c1ccc(Cl)cc1c(=O)n2CCCN1CCOCC1)OCO3` [Compound 28, 3-Chloro-5,6-dihydro-6-(3-morpholinopropyl)-8,9-methylenedioxy-5,11-dioxo-11H-indeno[1,2-c]isoquinoline Trifluoroacetate], the “Top1 Cleavage” value on recombinant Top1 [1] was “+ (+, between 20 and 50% activity)”.

As to `O=C1c2cc3c(cc2-c2c1c1ccc(Cl)cc1c(=O)n2C[C@H](O)CO)OCO3` [Compound 22, (S)-3-Chloro-6-(2,3-dihydroxypropyl)-8,9-methylenedioxy-5H-indeno[1,2-c]isoquinoline-5,11(6H)-dione], on recombinant Top1 [1], the “Top1 Cleavage” value was “++ (++, between 50 and 75% activity)”.

Consider `O=C1c2cc3c(cc2-c2c1c1cc(Cl)c(Cl)cc1c(=O)n2CCCn1ccnc1)OCO3` [Compound 46, 2,3-Dichloro-6-(3-(1H-imidazol-1-yl)propyl)-8,9-methylenedioxy-5,11-dioxo-11H-indeno[1,2-c]isoquinoline], for which the “Top1 Cleavage” value on recombinant Top1 [1] is “+ (+, between 20 and 50% activity)”.

As for `O=C(O)C(F)(F)F.O=C1c2cc3c(cc2-c2c1c1ccc(F)cc1c(=O)n2CCCN1CCOCC1)OCO3` [Compound 27, 3-Fluoro-5,6-dihydro-6-(3-morpholinopropyl)-8,9-methylenedioxy-5,11-dioxo-11H-indeno[1,2-c]isoquinoline Trifluoroacetate], the “Top1 Cleavage” value at recombinant Top1 [1] was “+ (+, between 20 and 50% activity)”.

As to `O=C1c2cc3c(cc2-c2c1c1cc(Cl)c(Cl)cc1c(=O)n2C[C@H](O)CO)OCO3` [Compound 45, (S)-2,3-Dichloro-6-(2,3-dihydroxypropyl)-8,9-methylenedioxy-5,11-dioxo-11H-indeno[1,2-c]isoquinoline], at recombinant Top1 [1], the “Top1 Cleavage” value was “++ (++, between 50 and 75% activity)”.

Consider `COc1cc2c3c(n(CCCn4ccnc4)c(=O)c2cc1OC)-c1cc2c(cc1C3=O)OCO2` [Compound 5, indimitecan], for which the GI50 with Colon HCT-116 is less than 0.01 µM; in the data set on Renal SN12C it was less than 0.01 µM; in the data set with Prostate DU-145, less than 0.01 µM; in the data set on Ovarian OVCAR-3, 0.085 µM; in the data set on Melanoma UACC-62, less than 0.01 µM; in the data set with Lung HOP-62, less than 0.01 µM. The GI50 in the data set with CNS SF-539 was 0.037 µM. Moreover, on recombinant Top1 [3], the “Top1 Cleavage” value is listed as “++++”. In addition, the “Metabolism in the presence of human liver microsomes” value in data set [4] is reported as “oxidative demethylation of the 2-methoxy group”.

Regarding `COc1cc2c3c(n(CCCN4CCOCC4)c(=O)c2cc1OC)-c1cc2c(cc1C3=O)OCO2` [Compound 4, indotecan], the GI50 with Colon HCT-116 was 1.15 µM; in the data set with Renal SN12C it was 0.813 µM; in the data set on Prostate DU-145 it was 0.155 µM; with Ovarian OVCAR-3, 74.1 µM; in the data set with Melanoma UACC-62 it was 0.03 µM; in the data set on Lung HOP-62, 1.78 µM. For the same molecule, in the data set on CNS SF-539, the GI50 is 0.04 µM. Also, the “Top1 Cleavage” value at recombinant Top1 [3] is on record as “++++”.

On to `O=C1c2cc3c(cc2-c2c1c1ccc(Cl)cc1c(=O)n2CCCn1ccnc1)OCO3` [Compound 26, 3-Chloro-6-(3-(1H-imidazol-1-yl)propyl)-8,9-methylenedioxy-5,11-dioxo-11H-indeno[1,2-c]isoquinoline], for which the “Top1 Cleavage” value at recombinant Top1 [1] is “++ (++, between 50 and 75% activity)”.

On to `O=C1c2cc3c(cc2-c2c1c1ccc(Cl)cc1c(=O)n2C[C@H](O)[C@H](O)[C@H](O)CO)OCO3` [Compound 24, (2′S,3′S,4′R)-3-Chloro-5,6-dihydro-6-(2′,3′,4′,5′-tetrahydroxypentyl)-8,9-methylenedioxy-5,11-dioxo-11H-indeno[1,2-c]isoquinoline], for which, on recombinant Top1 [1], the “Top1 Cleavage” value is “+ (+, between 20 and 50% activity)”.

For the molecule `COc1cc2c3c(n(CCCNCCO)c(=O)c2cc1OC)-c1cc2c(cc1C3=O)OCO2` [Compound 6, MJ-III-65], the concentration for 50% growth inhibition (GI50) in the data set with Prostate DU-145 was 0.02 µM; with Melanoma UACC-62, 0.03 µM. The “Top1 Cleavage” value on recombinant Top1 [3] is recorded as “++++”.
